Hit rate of the full screen: of about 51,000 compounds, about 150 (0.29%) were called active. The list comes from a sample in which actives are over-represented; it also holds similar structures and randomly drawn compounds. Values without a mark were called inactive.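 Rule for the calls: active = both repeat wells score below -2 in polarization z-score versus plate sample wells, excluding overly bright wells; inactive = the rest.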
What follows are compounds tested on LANA (ORF73) N-terminal peptide binding to nucleosomes, Human herpesvirus 8 (assay: LANA N-terminal peptide–nucleosome interaction blockers – biochemical, fluorescence polarization, FITC-LANA1-23, chicken nucleosomes, primary screen (AID 720717)). Settings: FITC-LANA1-23 / chicken nucleosome fluorescence polarization; active compounds read low.
How it was run: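 Material: Purified chicken nucleosomes with FITC-labelled LANA N-terminal peptide (1-23) | Reagent: 50 nM FITC-LANA1-23 probe | Medium: TEN-BT buffer, pH 7.5 | Times: 10–45 min incubation at room temperature | Detection: Fluorescence polarization | Replication: Duplicates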

Row | Structure (SMILES) | z-score
1 | Nc1no[n+]([O-])c1C(=O)NCCO | 0.91
2 | O=C(Cn1c(=O)oc2ccccc21)NC1CCN(Cc2ccccc2)CC1 | -0.221
3 | COC(=O)c1ccccc1NC(=O)C(F)(F)F | -0.55
4 | Cc1ccc(C(=O)CSc2nnc3[nH]c(=O)c(C)nn23)cc1 | -1.31
5 | Cn1ncc(Br)c1-c1cccc(NC(=O)COCC(=O)O)c1 | -1.14
6 | CC(=O)Nc1ccc(NCC(O)Cn2ccc3ccccc32)cc1 (configuration not stated) | 1.77
7 | CCn1cc(S(=O)(=O)Nc2cc(C)on2)cn1 | -2.19 (active)
8 | CCCN(CCC)C(=O)Cn1ncn2c(cc3ccccc32)c1=O | 0.518
9 | Cc1ccc(-c2nc3ccccc3[nH]2)cc1NC(=O)C(C)C | -0.762
10 | CN(C)c1ccc(C(=S)N2CCN(c3cccc(Cl)c3)CC2)cc1 | 0.446
11 | CCN(CC)S(=O)(=O)c1c(C)nn(S(=O)(=O)c2ccccc2)c1C | 1.21
12 | CCn1c(N2CCN(C(=O)Nc3ccc(Cl)c(C(F)(F)F)c3)CC2)nc2ccccc21 | -1.36
13 | O=C1c2ccccc2C(=O)N1CNc1ccc(I)cc1 | -0.239
14 | COCCNC(=O)N1c2ccccc2Sc2ccccc21 | 0.827
15 | O=C(CSc1nc2ncccc2o1)NCc1ccco1 | 0.0485
16 | COc1cccc(/C=C2/Sc3ccc(C(=O)NCc4ccco4)cc3NC2=O)c1 | -0.179
17 | CCOC(=O)C(N)Cc1c[nH]c2ccccc12 (configuration not stated) | 0.0765
18 | CCCc1cc(=O)[nH]c2c1c(C)nn2-c1cccc(F)c1 | 1.12
19 | O=C1CCCC2=C1C(c1ccccn1)Nc1ccc3ncccc3c12 (configuration not stated) | -0.381
20 | Cc1ccc2c(n1)sc1c(=O)n(-c3ccccc3)nnc12 | 0.192
21 | O=C(O)c1ccc(Sc2ccccc2C(=O)O)c(C(=O)O)c1 | 0.129
22 | COc1ccc(CCN(C)C2CCNCC2)cc1OC | -0.052
23 | Cc1nnc(NC2CC2)c2c1nnn2Cc1ccc(F)cc1 | 0.653
24 | CCc1cccc2c(C=C(C#N)C#N)cn(CC(=O)NC3CCCC3)c12 | 0.0985
25 | O=C1C2C3C=CC(C3)C2C(=O)N1C1CC2CCC1C2 (configuration not stated) | -0.407
26 | CC(Oc1ccccc1)c1ccnc2ncnn12 (configuration not stated) | 1.01

Row | Structure (SMILES) | z-score
27 | CC1=CC(C)C2(COC(CN3CCCCC3)OC2)C(C)C1 (configuration not stated) | -0.0595
28 | CCc1ccc2[nH]c(=O)c(CN(Cc3ccco3)C(=O)c3ccccc3)cc2c1 | 0.0145
29 | O=C(O)COc1ccc(CN2CCCC2)cc1 | 0.199
30 | Clc1ccc(C2N=C(c3cnccn3)NN2)cc1 (configuration not stated) | -2.98 (active)
31 | Cc1cc(C)nc(-n2nc(C)c3c2N(C)C(=O)CC3c2ccccc2Cl)n1 (configuration not stated) | 0.097
32 | CCOC(=O)NCc1cc(C(=O)O)ccc1O | 0.19
33 | CCCCC(C)C(N)=O (configuration not stated) | -0.323
34 | O=C(Cc1ccccc1)n1nc(-c2ccco2)nc1NCc1ccccc1 | 0.165
35 | S=C(Cc1ccccc1)N1CCCCC1 | 0.211
36 | Cc1ccc(C2=Nc3ccccc3N(CC(=O)Nc3ccc4c(c3)OCO4)C(=O)C2)cc1 | -1.02
37 | O=C(NCc1ccccn1)c1ccc2c(c1)CCN2S(=O)(=O)c1ccc(Cl)cc1 | -0.107
38 | Cc1[nH]n(-c2ccccc2)c(=O)c1C(=O)C(F)(F)F | -0.607
39 | O=C1OC(c2ccco2)=N/C1=C1/C=C(c2cccs2)Oc2ccccc21 | -0.0915
40 | Cc1cccc(-n2nc(C)c3c(C)cc(=O)oc32)c1 | 0.165
41 | COc1cccc(NC(=O)c2cc(-c3cccc(OC)c3)n[nH]2)c1 | -1.44
42 | Cc1sc(-c2cccs2)nc1O | -0.538
43 | CCCCc1ccc(NC(=O)CC)c(C)c1 | 1.52
44 | COc1ccc(CCN2C(=O)CSC2c2ccc3cccc(O)c3n2)cc1OC (configuration not stated) | 1.12
45 | CCCc1cc(SCC(=O)O)n2c(nc3ccccc32)c1C#N | -0.397
46 | Cc1sc2nc(C)n(NC(N)=O)c(=O)c2c1C | 0.328
47 | Nc1c2c3c(sc2nc(=O)n1Cc1ccco1)CCC3 | 0.229
48 | Cc1ccc(-n2nc(C)c(C(=O)O)n2)cc1 | -0.785
49 | CN(C)C(=O)CN1CCC(N2CCCCC2)CC1 | -0.624
50 | NCc1cc(C2CC2)n[nH]1 | -0.734
51 | CCNC(=S)N1CCN(CCN=CC2=C(O)CC(C)(C)CC2=O)CC1 | 0.296
52 | CC(Sc1nnc(COc2ccccc2)n1-c1ccccc1)C(=O)O (configuration not stated) | 0.582

Row | Structure (SMILES) | z-score
53 | Cc1ccccc1NC(=O)N1CC(C)CC(C)C1 (configuration not stated) | -0.339
54 | CCCn1c(SCC(=O)N2CCCc3ccccc32)nnc1C(C)C | -2.58
55 | CC(=O)N1CCC(N(c2ccc3c(c2)OCO3)S(=O)(=O)c2ccccc2)CC1 | 0.764
56 | COc1ccc(Cn2ccc3nc4ccn(Cc5ccc(OC)cc5)c(=O)c4cc3c2=O)cc1 | 0.327
57 | Cc1cc(-c2ccc(S(=O)(=O)NC3CCCc4ccccc43)s2)n[nH]1 (configuration not stated) | 0.15
58 | Cc1ccc(C(=O)N2CCCN(C)CC2)o1 | -1.2
59 | NNC(=O)Cc1csc(CC(N)=O)n1 | -1.71
60 | Cc1cc(OCCN2CCOCC2)nc(N2CCOCC2)n1 | 0.348
61 | O=C(O)CN1CC(=O)Nc2ccccc21 | 0.771
62 | O=C(CC1Nc2ccccc2NC1=O)Nc1ccccc1NC(=O)CC1Nc2ccccc2NC1=O (configuration not stated) | -0.867
63 | O=C1NC(c2ccccc2)=NC1(Nc1ccccn1)C(F)(F)F (configuration not stated) | 0.245
64 | CCOc1ccc(/C=N/NC(=O)Cc2cc(=O)[nH][nH]2)cc1 | -1.01
65 | Cc1ccc2cc(CN(CCN3CCCC3)C(=O)NC3CCCCC3)c(=O)[nH]c2c1C | 0.448
66 | O=C(CNc1ccc(C(=O)O)cc1)NCc1ccc2c(c1)OCO2 | 0.298
67 | N/C(=N\O)c1cnn2c(C(F)(F)F)cc(C(F)(F)F)nc12 | -0.264
68 | CCOC(=O)c1c(NC(=S)N2CCN(C(=O)c3ccco3)CC2)sc2c1CCCCCC2 | 0.494
69 | COc1cc(Br)cc(/C=N/O)c1O | -0.372
70 | Cc1ccc(C(C(=O)NCc2ccccc2)N(C(=O)C2COc3ccccc3O2)c2cccc(O)c2)o1 (configuration not stated) | -0.115
71 | Cc1cc(NCc2cccnc2)no1 | -0.669
72 | CN1C(=O)CC(N2CCN(C/C=C/c3ccccc3)CC2)C1=O (configuration not stated) | 0.0475
73 | Cc1ccc(Cn2cc(C(=O)Nc3cccnc3)ccc2=O)cc1 | -0.673
74 | Cc1ccc2c(c1)-c1onc(C(=O)N3CCCCC3)c1CO2 | -1.74
75 | CCC(=O)N1CCc2cc(S(=O)(=O)NCC(OC)OC)ccc21 | 0.461
76 | N#Cc1c(F)cccc1NC(=O)CN1CCCCC1 | -0.136
77 | CCc1ccc(NS(=O)(=O)c2cnn(CC)c2)cc1 | -1.21
78 | CCc1c(C)nc2c(OC)cccc2c1Cl | -0.847

Row | Structure (SMILES) | z-score
79 | O=C(C1CCN(Cc2cnn(-c3ccccc3)c2-n2cccc2)CC1)N1CCC2(CC1)OCCO2 | 0.0245
80 | CCCCCn1c(=O)[nH]c2cc(C(=O)Nc3cc(OC)c(OC)c(OC)c3)ccc2c1=O | -0.668
81 | O=C1CCC(=O)N1C(c1ccccc1)c1ccccc1 | -0.605
82 | CC(C)(Oc1ccc(Cl)cc1)C(=O)Nc1ccc2oc(-c3cccnc3)nc2c1 | 0.188
83 | CCOC(=O)c1cc(-c2ccc(C)cc2)n(CCC(=O)Nc2nccs2)c1C | 0.181
84 | O=C(CC1OCCN(Cc2ccccc2)C1=O)Nc1ccc(F)cc1 (configuration not stated) | 0.194
85 | COC(=O)c1nnn(-c2nonc2N)c1CN1C(=O)c2ccccc2C1=O | -0.366
86 | CC1CCC(NC(=O)CCCn2ncn3c(cc4occc43)c2=O)CC1 (configuration not stated) | 0.64
87 | O=C(CN1Cc2ccccc2C1=O)N1CC=C(c2ccccc2)CC1 | -0.481
88 | C/C(=N/NC(=O)Cc1cc(=O)[nH][nH]1)c1ccc(Cl)cc1 | -0.559
89 | Nc1nonc1-n1nnc(C(=O)N=Nc2c(O)[nH]c3ccc(Br)cc23)c1-c1ccccc1 | 0.712
90 | COc1ccc(CNC(=O)NC2CCN(S(=O)(=O)c3ccc(OC)cc3)CC2)cc1 | 0.0685
91 | O=S(=O)(c1cnc[nH]1)N1CCN(Cc2ccccc2)CC1 | -0.596
92 | CCCCn1cc(/C=N/NC(=O)c2cc3cc(OC)ccc3n2C)c2ccccc21 | -0.47
93 | CN(C)CCC(O)c1cc(Cl)sc1Cl (configuration not stated) | 0.472
94 | N#CCn1cc(C(=O)C(F)(F)F)c2ccccc21 | 0.359
95 | O=C(Nc1ccc(Cl)cc1)Nc1cc(C(=O)NCC2CCCO2)ccc1N1CC2CC(C1)c1cccc(=O)n1C2 (configuration not stated) | 0.571
96 | O=C(Nc1ccc(Cl)cc1)c1ncoc1-c1cccs1 | 0.41
97 | CCOC(=O)C1=NNC2C(=O)N(c3cc(Cl)ccc3OC)C(=O)C12 (configuration not stated) | -0.513
98 | Cc1ccc(NC(=O)CSC2=NC(=O)CC(=O)N2)cc1 | -0.876
99 | COc1ccc(N(C)S(=O)(=O)c2ccc3c(c2)CC(C)N3C(=O)C2CC2)c(OC)c1 (configuration not stated) | -0.361
100 | Clc1cccc(Nc2nc3ccccc3c3nncn23)c1 | -0.519
101 | COCCNC(=O)c1cccc(OC(C)C)c1 | 0.494
102 | CCCNC(=O)c1cc2c(Cl)ccc3c2n1CCO3 | -0.473

— PubChem BioAssay AID720717 (ICCB-Longwood Screening Facility, Harvard Medical School, 2013)
